Experimental data pooled from the literature.
Compare with care: the assays were run in different laboratories.
Target: Cyclin-dependent kinase 14 (CDK14, Homo sapiens, UniProt O94921)

Compound	test	setting	remaining binding [%]
COc1ccnn2ncc(-c3ccnc(N(C)C)n3)c12	binding	1 µM	100
O=C(Nc1cnc(Oc2ccc(F)cc2)nc1)N1CCc2ncccc2[C@@H]1c1ccc(F)cc1	cell-free assay, competition with immobilised ligand	1 µM	100
COc1cnc(Nc2cccc(S(N)(=O)=O)c2)nc1N1CCN(c2ccccc2)C(=O)C1	binding, competition with immobilised ligand	1 µM	100
O=C(NCCCN1CCOCC1)c1ccc(Nc2nccc(-c3cc4ccccc4s3)n2)cc1	binding, competition with immobilised ligand	1 µM	100
O=C(N1CCS(=O)(=O)CC1)N1C[C@H](c2ccc(OC(F)(F)F)cc2)C[C@H](c2nc(C3CC3)no2)C1	cell-free assay, competition with immobilised ligand	1 µM	100
C[C@@H]1CCN(c2nccc(-c3cnn4ncccc34)n2)C1	binding	1 µM	100
Nc1ncc2c(n1)-c1c([nH]c3ccc(C#CC4CC4)cc13)CCCC2	binding, competition with immobilised ligand	1 µM	88
CCOC(=O)c1cc2cc(-c3cc(C(=O)NCc4ccc(C(=O)O)cc4)nn3C)ccc2[nH]1	cell-free assay, competition with immobilised ligand	0.1 µM	100
CN(C)c1nccc(-c2cnc3ncccn23)n1	binding	1 µM	100
COc1ncc2cc3ccccc3nc2c1C#N	cell-free assay, competition with immobilised ligand	5 µM	99
CN(CCCC(F)(F)F)c1nccc(-c2cnn3ncccc23)n1	binding	1 µM	93
CS(=O)(=O)c1cc(C2(NC(=O)c3cncc4c3cnn4-c3ccc(F)cc3)CC2)ccn1	cell-free assay, competition with immobilised ligand	1 µM	100
CN(C)c1nccc(-c2cnn3ncccc23)n1	binding	1 µM	89
CNC(=O)[C@@H]1CC[C@@H](n2c(-c3ccc4cnccc4c3)nc3ccc(C(=O)NCc4cccc(C(N)=O)c4)cc32)C1	binding, competition with immobilised ligand	1 µM	100
O=C(N[C@H]1CCCCC/C=C\C2C[C@@]2(C(=O)O)NC(=O)[C@@H]2C[C@@H](Oc3ccncc3)CN2C1=O)OC1CCCC1 (stereo partly shown)	binding, competition with immobilised ligand	1 µM	91
N[C@H]1CCN(c2nccc(-c3cnn4ncccc34)n2)C1	binding	1 µM	100
O=C(c1ccc(Nc2ncc(Cl)c(-c3cc4ccccc4s3)n2)cc1)N1CCC(N2CCCC2)CC1	binding, competition with immobilised ligand	1 µM	78
CNCc1ccccc1-c1csc([C@H](C)Nc2nc(C)nc3cc(OC)c(OC)cc23)c1	cell-free assay, competition with immobilised ligand	1 µM	100
O=C(Nc1c[nH]nc1C(=O)NC1CCNCC1)c1cc(F)cc(F)c1	binding, competition with immobilised ligand	1 µM	99
